Converted amounts (≈) assume the structure as drawn.
Assays:
Type in all cases: functional
[1] = tested on: Mycobacterium kansasii; assay: Antimycobacterial activity against Mycobacterium kansasii 6509/96 after 14 days by micromethod; settings: 6509/96, 336 h
Summary of the method: (§1)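 Micromethod in Sula semisynthetic medium, with compounds added as DMSO solutions at 1000, 500, 250, 125, 62, 32, 16, 8, 4, 2, 1, 0.5, 0.25. Inoculum dilutions: H37Rv 10^-3; M. avium 330/88 10^-5; M. kansasii 235/80 10^-4; M. kansasii 6509/96 10^-5. Incubated at 37 °C, read at 14 and 21 days, and at 7 days for M. kansasii. MIC was the lowest concentration inhibiting growth.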

[2] = tested on: Pichia kudriavzevii; assay: Antifungal activity against Candida krusei E28 after 48 hrs by broth microdilution method; settings: E28, 48 h
[3] = tested on: Mycobacterium kansasii; assay: Antimycobacterial activity against Mycobacterium kansasii 235/80 after 14 days by micromethod; settings: 235/80, 336 h; summary of the method: as §1
[4] = tested on: Mycobacterium tuberculosis; assay: Antimycobacterial activity against drug-sensitive Mycobacterium tuberculosis
[5] = tested on: Staphylococcus aureus; assay: Antibacterial activity against Staphylococcus aureus CCM 4516/08 after 48 hrs by broth microdilution method; settings: CCM 4516/08, 48 h
Summary of the method: (§2)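 Broth microdilution following […], with twofold compound dilutions in Mueller-Hinton bouillon. Incubated 24 and 48 h at 35 °C in the dark in a humid atmosphere. MIC (IC80) was taken as ≥80% growth reduction versus control, read visually and photometrically.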

[6] = tested on: Nakaseomyces glabratus; assay: Antifungal activity against Candida glabrata 20/I after 48 hrs by broth microdilution method
[7] = tested on: Pichia kudriavzevii; assay: Antifungal activity against Candida krusei E28 after 24 hrs by broth microdilution method; settings: E28, 24 h
[8] = tested on: Klebsiella pneumoniae; assay: Antibacterial activity against Klebsiella pneumoniae D11750/08 after 24 hrs by broth microdilution method; settings: D11750/08, 24 h; summary of the method: as §2
[9] = tested on: Mycobacterium kansasii; assay: Antimycobacterial activity against Mycobacterium kansasii 6509/96 after 7 days by micromethod; settings: 6509/96, 168 h; summary of the method: as §1
[10] = tested on: Mycobacterium avium; assay: Antimycobacterial activity against Mycobacterium avium
[11] = tested on: Trichophyton mentagrophytes; assay: Antifungal activity against Trichophyton mentagrophytes after 24 hrs by broth microdilution method
[12] = tested on: Staphylococcus epidermidis; assay: Antibacterial activity against Staphylococcus epidermidis H6966/08 after 24 hrs by broth microdilution method; settings: H6966/08, 24 h; summary of the method: as §2
[13] = tested on: Aspergillus fumigatus; assay: Antifungal activity against Aspergillus fumigatus 231 after 24 hrs by broth microdilution method; settings: Aspergillus fumigatus, 231, 24 h
[14] = tested on: Candida albicans; assay: Antifungal activity against Candida albicans ATCC 44859 after 24 hrs by broth microdilution method; settings: ATCC 44859, 24 h
[15] = tested on: Mycobacterium kansasii; assay: Antimycobacterial activity against Mycobacterium kansasii 6509/96 after 21 days by micromethod; settings: 6509/96, 504 h; summary of the method: as §1
[16] = tested on: Mycobacterium avium; assay: Antimycobacterial activity against multidrug-resistant Mycobacterium avium 330/88 after 14 days by micromethod; settings: 330/88, 336 h; summary of the method: as §1
[17] = tested on: Nakaseomyces glabratus; assay: Antifungal activity against Candida glabrata 20/I after 24 hrs by broth microdilution method
[18] = tested on: Staphylococcus aureus; assay: Antibacterial activity against Staphylococcus aureus CCM 4516/08 after 24 hrs by broth microdilution method; settings: CCM 4516/08, 24 h; summary of the method: as §2
[19] = tested on: Staphylococcus aureus; assay: Antibacterial activity against methicillin-resistant Staphylococcus aureus H5996/08 after 24 hrs by broth microdilution method; settings: H5996/08, 24 h; summary of the method: as §2
[20] = tested on: Escherichia coli; assay: Antibacterial activity against Escherichia coli CCM 4517 after 24 hrs by broth microdilution method; settings: CCM 4517, 24 h; summary of the method: as §2
[21] = tested on: Escherichia coli; assay: Antibacterial activity against Escherichia coli CCM 4517 after 48 hrs by broth microdilution method; settings: CCM 4517, 48 h; summary of the method: as §2
[22] = tested on: Candida tropicalis; assay: Antifungal activity against Candida tropicalis 156 after 24 hrs by broth microdilution method; settings: Candida tropicalis, 156, 24 h
[23] = tested on: Enterococcus sp.; assay: Antibacterial activity against Enterococcus sp. J14365/08 after 48 hrs by broth microdilution method; settings: J14365/08, 48 h; summary of the method: as §2
[24] = tested on: Mycobacterium tuberculosis; assay: Antimycobacterial activity against Mycobacterium tuberculosis H37Rv 331/88 after 21 days by micromethod; settings: H37Rv 331/88, 504 h; summary of the method: as §1
[25] = tested on: Candida tropicalis; assay: Antifungal activity against Candida tropicalis 156 after 48 hrs by broth microdilution method; settings: Candida tropicalis, 156, 48 h
[26] = tested on: Trichosporon beigelii; assay: Antifungal activity against Trichosporon beigelii 1188 after 24 hrs by broth microdilution method; settings: Trichosporon beigelii, 1188, 24 h
[27] = tested on: Mycobacterium kansasii; assay: Antimycobacterial activity against Mycobacterium kansasii
[28] = tested on: Mycobacterium avium; assay: Antimycobacterial activity against multidrug-resistant Mycobacterium avium 330/88 after 21 days by micromethod; settings: 330/88, 504 h; summary of the method: as §1
[29] = tested on: Enterococcus sp.; assay: Antibacterial activity against Enterococcus sp. J14365/08 after 24 hrs by broth microdilution method; settings: J14365/08, 24 h; summary of the method: as §2
[30] = tested on: Staphylococcus aureus; assay: Antibacterial activity against methicillin-resistant Staphylococcus aureus H5996/08 after 48 hrs by broth microdilution method; settings: H5996/08, 48 h; summary of the method: as §2
[31] = tested on: Aspergillus fumigatus; assay: Antifungal activity against Aspergillus fumigatus 231 after 48 hrs by broth microdilution method; settings: Aspergillus fumigatus, 231, 48 h
[32] = tested on: Candida albicans; assay: Antifungal activity against Candida albicans ATCC 44859 after 48 hrs by broth microdilution method; settings: ATCC 44859, 48 h
[33] = tested on: Staphylococcus epidermidis; assay: Antibacterial activity against Staphylococcus epidermidis H6966/08 after 48 hrs by broth microdilution method; settings: H6966/08, 48 h; summary of the method: as §2
[34] = tested on: Trichosporon beigelii; assay: Antifungal activity against Trichosporon beigelii 1188 after 48 hrs by broth microdilution method; settings: Trichosporon beigelii, 1188, 48 h
[35] = tested on: Mycobacterium kansasii; assay: Antimycobacterial activity against Mycobacterium kansasii 235/80 after 7 days by micromethod; settings: 235/80, 168 h; summary of the method: as §1
[36] = tested on: Trichophyton mentagrophytes; assay: Antifungal activity against Trichophyton mentagrophytes after 48 hrs by broth microdilution method
[37] = tested on: Mycobacterium tuberculosis; assay: Antimycobacterial activity against Mycobacterium tuberculosis H37Rv 331/88 after 14 days by micromethod; settings: H37Rv 331/88, 336 h; summary of the method: as §1
[38] = tested on: Lichtheimia corymbifera; assay: Antifungal activity against Absidia corymbifera 272 after 48 hrs by broth microdilution method; settings: Lichtheimia corymbifera, 272, 48 h
[39] = tested on: Lichtheimia corymbifera; assay: Antifungal activity against Absidia corymbifera 272 after 24 hrs by broth microdilution method; settings: Lichtheimia corymbifera, 272, 24 h
[40] = tested on: Klebsiella pneumoniae; assay: Antibacterial activity against Klebsiella pneumoniae D11750/08 after 48 hrs by broth microdilution method; settings: D11750/08, 48 h; summary of the method: as §2
[41] = tested on: Mycobacterium kansasii; assay: Antimycobacterial activity against Mycobacterium kansasii 235/80 after 21 days by micromethod; settings: 235/80, 504 h; summary of the method: as §1

CC(=O)N[C@@H](Cc1ccccc1)C(=O)Oc1cc(Cl)ccc1C(=O)Nc1ccc(Cl)cc1
MIC [1]: 8 µM (≈ 3.77 µg/mL)
MIC [2]: > 125 µM
MIC [3]: 4 µM (≈ 1.89 µg/mL)
MIC [4]: 1 µM (≈ 0.471 µg/mL)
MIC [5]: 15.6 µM (≈ 7.36 µg/mL)
MIC [6]: > 125 µM
MIC [7]: 31.2 µM (≈ 14.7 µg/mL)
MIC [8]: 62.5 µM (≈ 29.5 µg/mL)
MIC [9]: 4 µM (≈ 1.89 µg/mL)
MIC [10]: 1 µM (≈ 0.471 µg/mL)
MIC [11]: 15.6 µM (≈ 7.36 µg/mL)
MIC [12]: 1.95 µM (≈ 0.919 µg/mL)
MIC [13]: > 125 µM
MIC [14]: 31.2 µM (≈ 14.7 µg/mL)
MIC [15]: 16 µM (≈ 7.54 µg/mL)
MIC [16]: 8 µM (≈ 3.77 µg/mL)
MIC [17]: > 125 µM
MIC [18]: 1.95 µM (≈ 0.919 µg/mL)
MIC [19]: 1.95 µM (≈ 0.919 µg/mL)
MIC [20]: 31.2 µM (≈ 14.7 µg/mL)
MIC [21]: > 125 µM
MIC [22]: > 125 µM
MIC [23]: > 125 µM
MIC [24]: 4 µM (≈ 1.89 µg/mL)
MIC [25]: > 125 µM
MIC [26]: 15.6 µM (≈ 7.36 µg/mL)
MIC [27]: 1 µM (≈ 0.471 µg/mL)
MIC [28]: 16 µM (≈ 7.54 µg/mL)
MIC [29]: 3.9 µM (≈ 1.84 µg/mL)
MIC [30]: 31.2 µM (≈ 14.7 µg/mL)
MIC [31]: > 125 µM
MIC [32]: > 125 µM
MIC [33]: 31.2 µM (≈ 14.7 µg/mL)
MIC [34]: 62.5 µM (≈ 29.5 µg/mL)
MIC [35]: 4 µM (≈ 1.89 µg/mL)
MIC [36]: 31.2 µM (≈ 14.7 µg/mL)
MIC [37]: 4 µM (≈ 1.89 µg/mL)
MIC [38]: 7.81 µM (≈ 3.68 µg/mL)
MIC [39]: 7.81 µM (≈ 3.68 µg/mL)
MIC [40]: 125 µM (≈ 58.9 µg/mL)
MIC [41]: 4 µM (≈ 1.89 µg/mL)

CC(=O)N[C@@H](Cc1ccccc1)C(=O)Oc1cc(Cl)ccc1C(=O)Nc1ccc(Br)cc1
MIC [1]: 4 µM (≈ 2.06 µg/mL)
MIC [2]: > 125 µM
MIC [3]: 4 µM (≈ 2.06 µg/mL)
MIC [4]: 1 µM (≈ 0.516 µg/mL)
MIC [5]: 1.95 µM (≈ 1.01 µg/mL)
MIC [6]: > 125 µM
MIC [7]: > 125 µM
MIC [8]: > 125 µM
MIC [9]: 4 µM (≈ 2.06 µg/mL)
MIC [10]: 1 µM (≈ 0.516 µg/mL)
MIC [11]: 7.81 µM (≈ 4.03 µg/mL)
MIC [12]: 0.98 µM (≈ 0.505 µg/mL)
MIC [13]: 62.5 µM (≈ 32.2 µg/mL)
MIC [14]: > 125 µM
MIC [15]: 8 µM (≈ 4.13 µg/mL)
MIC [16]: 4 µM (≈ 2.06 µg/mL)
MIC [17]: > 125 µM
MIC [18]: 0.98 µM (≈ 0.505 µg/mL)
MIC [19]: 0.98 µM (≈ 0.505 µg/mL)
MIC [20]: 15.6 µM (≈ 8.06 µg/mL)
MIC [21]: 125 µM (≈ 64.5 µg/mL)
MIC [22]: > 125 µM
MIC [23]: 125 µM (≈ 64.5 µg/mL)
MIC [24]: 4 µM (≈ 2.06 µg/mL)
MIC [25]: > 125 µM
MIC [26]: 15.6 µM (≈ 8.06 µg/mL)
MIC [27]: 1 µM (≈ 0.516 µg/mL)
MIC [28]: 8 µM (≈ 4.13 µg/mL)
MIC [29]: 7.81 µM (≈ 4.03 µg/mL)
MIC [30]: 7.81 µM (≈ 4.03 µg/mL)
MIC [31]: > 125 µM
MIC [32]: > 125 µM
MIC [33]: 1.95 µM (≈ 1.01 µg/mL)
MIC [34]: 62.5 µM (≈ 32.2 µg/mL)
MIC [35]: 2 µM (≈ 1.03 µg/mL)
MIC [36]: 15.6 µM (≈ 8.06 µg/mL)
MIC [37]: 2 µM (≈ 1.03 µg/mL)
MIC [38]: 62.5 µM (≈ 32.2 µg/mL)
MIC [39]: 15.6 µM (≈ 8.06 µg/mL)
MIC [40]: > 125 µM
MIC [41]: 4 µM (≈ 2.06 µg/mL)

From ChEMBL document CHEMBL1629494, “New amino acid esters of salicylanilides active against MDR-TB and other microbes” (Eur J Med Chem, 2010)
